Screens: PubChem BioAssay, Johns Hopkins Ion Channel Center
KCNQ1 act: potentiators or activators of KCNQ1 channel, primary screen, cell-based, thallium flux, high-throughput. Potassium voltage-gated channel subfamily KQT member 1 (Homo sapiens), P51787. CHO-K1 KCNQ1, thallium flux FluxOR fluorescence; hits give high values. B-score at 10 µM. hit rate 0.35% among 310,000. AID 2648, 2010;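 active = fluorescence ratio B-score, a plate-corrected score, at least three library SD, with initial intensity B-score within 5 SD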
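Schedule – 37 °C overnight plating, 90-min dark dye load, 20-min compound pretreatment · System – stable KCNQ1 CHO-K1 line · Probe or stimulus – thallium- and potassium-containing depolarizing buffer · Measured by – kinetic FluxOR fluorescence, 10 s baseline plus 110 s post-stimulus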
KCNQ1 block: inhibitors of human KCNQ1 channel, primary screen, cell-based, thallium flux, high-throughput | Potassium voltage-gated channel subfamily KQT member 1 (Homo sapiens), P51787 | CHO-K1 KCNQ1, FluxOR thallium flux fluorescence; hits give high values | B-score at 10 µM | hit rate 1.3% among 310,000;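 active = compounds whose thallium flux B-score, printed positive for inhibition, exceeds three library SD while starting fluorescence stays within three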;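 also: channel opened by potassium depolarization with thallium stimulus after 20 min compound exposure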
Kir21 inh: inhibitors of mouse Kir2.1 inward-rectifier potassium channel; Inward rectifier potassium channel 2 (Mus musculus), P35561; B-score at 10 µM; hit rate 0.85% among 310,000; HEK293-Kir2.1, FluxOR thallium flux fluorescence; hits give low values; AID 1672, 2009;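 active = fluorescence ratio B-score at or below minus 3 SD of library scores, with starting-brightness B-score within 2 SD, cut at about -4.2 in these data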;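 also: channel flux triggered by added potassium and thallium sulfate stimulus; B-score of peak minus minimum fluorescence over baseline after thallium stimulus; more negative B-score means stronger Kir2.1 block with less thallium influx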
hERG rescue: hERG rescue from dofetilide block, primary screen, cell-based, CHO-hERG, FluxOR thallium flux, dofetilide IC70. Voltage-gated inwardly rectifying potassium channel KCNH2 (Homo sapiens), Q12809. activation (rescue from dofetilide block), less the hit threshold, % at 10 µM. hit rate 0.51% among 310,000. dofetilide IC70 present;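 active = activation above the mean of controls blocked by dofetilide plus 5 SD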;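 also: thallium influx through hERG after potassium depolarization seen as dye fluorescence rise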
Target sequence (Q12809 whole entry, looked up): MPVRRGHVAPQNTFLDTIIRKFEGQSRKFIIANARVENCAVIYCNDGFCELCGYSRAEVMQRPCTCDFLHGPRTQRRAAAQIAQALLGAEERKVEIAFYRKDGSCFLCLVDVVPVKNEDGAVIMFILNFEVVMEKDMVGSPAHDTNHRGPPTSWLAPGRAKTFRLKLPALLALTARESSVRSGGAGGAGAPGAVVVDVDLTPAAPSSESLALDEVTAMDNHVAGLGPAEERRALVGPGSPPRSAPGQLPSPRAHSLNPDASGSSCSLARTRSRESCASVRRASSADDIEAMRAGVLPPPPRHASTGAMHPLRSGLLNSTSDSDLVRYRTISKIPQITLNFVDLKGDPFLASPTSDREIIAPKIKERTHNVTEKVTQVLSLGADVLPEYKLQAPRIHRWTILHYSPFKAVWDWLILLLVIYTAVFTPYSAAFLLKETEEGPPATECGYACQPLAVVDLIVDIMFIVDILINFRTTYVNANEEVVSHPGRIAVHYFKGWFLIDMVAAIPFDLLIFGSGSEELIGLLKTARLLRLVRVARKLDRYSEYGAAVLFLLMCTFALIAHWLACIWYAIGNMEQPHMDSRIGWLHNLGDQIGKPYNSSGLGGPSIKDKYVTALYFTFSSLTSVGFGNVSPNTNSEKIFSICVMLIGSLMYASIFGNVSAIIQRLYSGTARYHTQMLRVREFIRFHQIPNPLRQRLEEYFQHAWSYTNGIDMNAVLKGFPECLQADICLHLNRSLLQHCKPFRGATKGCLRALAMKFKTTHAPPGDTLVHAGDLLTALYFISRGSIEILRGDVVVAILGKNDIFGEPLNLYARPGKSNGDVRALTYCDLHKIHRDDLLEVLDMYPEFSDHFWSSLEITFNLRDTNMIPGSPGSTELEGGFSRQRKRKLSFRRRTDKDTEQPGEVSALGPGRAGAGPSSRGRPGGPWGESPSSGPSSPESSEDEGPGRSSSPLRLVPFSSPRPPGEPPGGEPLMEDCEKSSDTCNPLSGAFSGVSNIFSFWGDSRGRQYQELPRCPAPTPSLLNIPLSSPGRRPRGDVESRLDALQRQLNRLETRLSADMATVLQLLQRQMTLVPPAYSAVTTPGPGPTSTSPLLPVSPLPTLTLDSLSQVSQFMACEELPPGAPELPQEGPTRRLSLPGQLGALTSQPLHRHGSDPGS
KCNK9 inh: KCNK9 potassium channel inhibitors, primary screen, HEK293 cells, thallium flux; B-score at 10 µM; FluxOR thallium flux fluorescence; hits give low values; AID 488922, 2010; hit rate 1.2% among 310,000; Potassium channel subfamily K member 9 (Homo sapiens), Q9NPC2;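 active = ratio B-score over 3 SD below the library mean, with starting fluorescence within 5 SD of its mean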;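 also: negative B-score means less thallium flux so channel inhibition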
KCNK3 block: human KCNK3 channel inhibitors, primary screen, CHO cells, FluxOR thallium flux, B-score | Potassium channel subfamily K member 3 (Homo sapiens), O14649 | FluxOR fluorescence; hits give low values | B-score at 10 µM | hit rate 0.84% among 340,000;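 active = B-score under library mean minus 4 SD, starting fluorescence ratio at most library mean plus 5 SD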;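 also: more negative B-score means stronger inhibition of thallium flux through KCNK3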
KCNK9 block conf: KCNK9 potassium channel inhibitors, confirmation, HEK293 cells, thallium flux, duplicate | shares compounds with KCNK9 inh | FluxOR thallium flux fluorescence | inhibition, % at 10 µM | hit rate 43% among 4,900 | AID 492992, 2010;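 active = thallium signal inhibited by more than 5 SD of the compound-free buffer control wells, on both duplicate plates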;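 also: 0% = assay buffer control wells without compound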
Kir2-1 spec: mouse Kir2.1 channel inhibition, confirmation, selectivity assay for KCNK9 modulator project, cell-based, HEK293, thallium flux. shares compounds with KCNK9 inh. Kir2.1 cells, FluxOR thallium flux fluorescence. inhibition, % at 10 µM. hit rate 4% among 4,900;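 active = thallium signal drop more than 5 SD beyond the mean of the no-compound control wells, seen in both duplicate plates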;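 also: signal is fluorescence rise after thallium addition divided by baseline fluorescence; plate controls were assay buffer only for no effect and full block by chlorpromazine control for full effect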
KCNK9 uninduced: thallium flux in non-induced HEK293 cells, confirmation, counter-screen for KCNK9 inhibitor project, cell-based, second counter screen, non-induced KCNK9-HEK293; shares compounds with KCNK9 inh; FluxOR thallium flux; inhibition, % at 10 µM; hit rate 40% among 4,900;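 active = thallium signal drop beyond 5 SD of the untreated control mean, on both duplicate plates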;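 also: plate controls were buffer only IC0 wells for no effect and SID17386958 at its maximal inhibitory level for full effect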
The depositor's hits bear a star. Rows were chosen to be rich in hits. Some 3.8% of all compounds tested hit in one or more screens of this group.

What do the screens show for `Cn1c(C(=O)NC2CC2)cc(=O)n(C)c1=O`?
KCNQ1 act: inactive; KCNQ1 block: inactive; Kir21 inh: -0.83; hERG rescue: -6; KCNK9 inh: inactive; KCNK3 block: inactive

What do the screens show for `Cc1cc(C)cc(OCC(=O)O/N=C(\N)c2ccccc2Cl)c1`?
KCNQ1 act: inactive; KCNQ1 block: inactive; Kir21 inh: 0.92; hERG rescue: -6; KCNK9 inh: inactive; KCNK3 block: inactive; KCNK9 block conf: inactive; Kir2-1 spec: inactive; KCNK9 uninduced: inactive

What do the screens show for `C/C(=N\N(c1ccccc1)c1ccccc1)c1ccc(N)cc1`?
KCNQ1 act: inactive; KCNQ1 block: inactive; Kir21 inh: -0.29; hERG rescue: -15; KCNK9 inh: inactive; KCNK3 block: inactive

How did O=C(Nc1ccc(Cl)c(Cl)c1)c1ccncc1 do in these assays?
KCNQ1 act: inactive; KCNQ1 block: inactive; Kir21 inh: 0.43; hERG rescue: -11; KCNK9 inh: inactive; KCNK3 block: inactive

Results for S=C(NCC1CC1)N/N=C/c1ccccc1Cl ?
KCNQ1 act: inactive; KCNQ1 block: inactive; Kir21 inh: 1.4; hERG rescue: -3; KCNK9 inh: inactive; KCNK3 block: inactive

Results for COc1cc(C(=O)OCc2csc(CC(=O)Nc3ccccc3C)n2)ccc1OCC(C)C ?
KCNK3 block: inactive

How did CC1(C)c2[nH]c3ccccc3c2C[C@@H]2C(=O)N(Cc3ccccc3)C(=O)N21 do in these assays?
KCNQ1 act: inactive; KCNQ1 block: inactive; Kir21 inh: -0.73; hERG rescue: -10; KCNK9 inh: inactive; KCNK3 block: inactive

Results for Cc1ccc(C(C)C)c(OCCNCCc2ccccc2)c1 ?
KCNQ1 act: inactive; KCNQ1 block: inactive; Kir21 inh: -9.9*; hERG rescue: -18; KCNK9 inh: inactive; KCNK3 block: inactive; KCNK9 block conf: inactive; Kir2-1 spec: 50%*; KCNK9 uninduced: inactive

How did COc1cccc(CN(C)C(=O)CNC(=O)c2sc3ccccc3c2Cl)c1OC do in these assays?
KCNQ1 act: inactive; KCNQ1 block: inactive; Kir21 inh: -0.56; hERG rescue: -14; KCNK9 inh: inactive; KCNK3 block: inactive; KCNK9 block conf: inactive; Kir2-1 spec: inactive; KCNK9 uninduced: inactive

What do the screens show for `CC(C)c1nc(N2CCN(C(=O)c3ccccc3)CC2)c(C#N)c2c1COC(C)(C)C2`?
KCNQ1 act: inactive; KCNQ1 block: inactive; Kir21 inh: -0.31; hERG rescue: -12; KCNK9 inh: inactive; KCNK3 block: inactive; KCNK9 block conf: inactive; Kir2-1 spec: inactive; KCNK9 uninduced: inactive
